Shown are actives, neighbours in structure and some others; about 0.72% of the full set was active somewhere.
hIAP activ: increases human intestinal alkaline phosphatase activity | purified human IAP, CDP-Star luminescence, 30 min; active compounds read high; 1 = vehicle-only enzyme, 0 = enzyme-free background | activation factor at 10 µM | actives 0.16% (n = 330,000) | AID 2524;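 active means activation factor of the enzyme at least 2-fold when tested at 20 µM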
Target sequence (P09923 whole entry, looked up): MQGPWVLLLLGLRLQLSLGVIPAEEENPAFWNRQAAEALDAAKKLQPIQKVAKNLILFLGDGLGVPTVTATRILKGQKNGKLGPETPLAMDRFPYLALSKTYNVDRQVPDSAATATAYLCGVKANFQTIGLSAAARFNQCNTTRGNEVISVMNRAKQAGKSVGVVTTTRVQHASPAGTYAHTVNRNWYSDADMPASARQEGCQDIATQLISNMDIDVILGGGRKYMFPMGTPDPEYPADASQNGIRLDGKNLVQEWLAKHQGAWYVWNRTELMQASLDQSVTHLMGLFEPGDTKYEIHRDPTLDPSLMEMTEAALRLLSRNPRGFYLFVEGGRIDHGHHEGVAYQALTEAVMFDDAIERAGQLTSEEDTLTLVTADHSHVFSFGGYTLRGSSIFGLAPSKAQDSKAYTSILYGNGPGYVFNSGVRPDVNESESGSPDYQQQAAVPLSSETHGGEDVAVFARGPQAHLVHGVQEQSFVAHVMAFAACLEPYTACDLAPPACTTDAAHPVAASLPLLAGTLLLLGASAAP
bIAP inh: intestinal alkaline phosphatase (bovine) inhibition; purified bovine IAP, CDP-star luminescence, 30 min; 190,000 tested, under 10 active; inhibition, % at 20 µM;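 active means over 50% inhibition of intestinal alkaline phosphatase at 20 µM in the single-dose screen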
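System: Purified bovine intestinal alkaline phosphatase (IAP) enzyme | Input: IAP diluted 1/65,000,000 in the well | Also added: CDP-star chemiluminescent phosphatase substrate, 30 µM final | Dosing: 20 µM single dose | Times: Enzyme reaction for 30 min at room temperature | Detection: Luminescence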
bIAP act: increases bovine intestinal alkaline phosphatase activity; actives 0.17% (n = 200,000); AID 1016; purified bovine IAP, CDP-star luminescence, 30 min; active compounds read high; fold of DMSO-control signal, blank-subtracted; activation factor at 20 µM;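 active means activation factor of 2 or more at 20 µM, a signal rise over negative controls twice the positive control's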
mIAP activ: mouse IAP activation; muIAP, CDP-Star luminescence, 30 min; active compounds read high; 1 = vehicle-only enzyme signal, 0 = enzyme-free wells; activation factor at 10 µM; actives 0.24% (n = 330,000);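 active means activation factor of at least 2 at 20 µM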
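also added = chemiluminescent substrate CDP-Star | test system = mouse IAP enzyme | signal = chemiluminescence readout | compound = DMSO-dissolved test compounds | incubation = 30 min at room temperature | benchmarks = DMSO wells, no-enzyme wells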
mIAP inh: blocks mouse intestinal alkaline phosphatase; AID 2806; inhibition, % at 10 µM; actives 0.2% (n = 330,000); purified mouse IAP, CDP-Star luminescence, 30 min;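 active means inhibition of at least 40% at 10 µM in the primary screen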;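 further: plate controls were DMSO with enzyme for no effect and no enzyme wells for full effect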
hIAP block: human IAP inhibition; P09923; purified IAP, CDP-Star luminescence, 30 min; actives 0.12% (n = 330,000); inhibition, % at 10 µM;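 active means inhibition reaching a set limit with compound at 10 µM in the primary screen, cut at about 35% in these data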;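 further: plate controls were DMSO wells with enzyme for no effect and no-enzyme buffer wells for full effect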
mIAP inh conf: mouse IAP inhibition confirmation. purified mouse IAP, CDP-Star luminescence, 30 min. actives 4.7% (n = 11,000). AID 434971. shares compounds with mIAP inh. inhibition, % at 10 µM;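 active means inhibition of at least 40% at 10 µM in either of the two replicates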;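 further: plate controls were DMSO wells with enzyme for no effect and buffer wells lacking enzyme for full effect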
* = called active by the depositor; i = inactive; x = not tested or not shown.

SMILES | hIAP activ | bIAP inh | bIAP act | mIAP activ | mIAP inh | hIAP block | mIAP inh conf
O=C(CSc1nnc(-c2c[nH]c3ccccc23)o1)NCC1CCCO1 (stereo not drawn) | 1 | x | x | 1 | -3 | -5 | x
O=C(CSCc1cnn(-c2ccccc2)c1-n1cccc1)NCc1cccnc1 | 0.95 | -34 | 1.3 | 1 | -2 | 5 | x
Cc1nnc(SC(C)C(=O)Nc2c(C)n(C)n(-c3ccccc3)c2=O)n1N (stereo not drawn) | 0.98 | -13 | 1.1 | 1.1 | -6 | 2 | x
Cc1cc(C)n(CCCN2CCC(C(=O)Nc3cccc(-c4cccc(F)c4)c3)CC2)n1 | 1 | x | x | 3.5* | -250 | 0 | -202
Oc1ccccc1N=N/C(=N/Nc1ccccc1O)c1ccccc1 | 0.95 | x | x | 0.96 | 4 | 5 | x
O=C(Nc1nc(-c2ccco2)c(-c2ccco2)s1)c1ccc(F)cc1F | 0.92 | x | x | 0.49 | 51* | 8 | 60*
COc1ccccc1/C=C/C=N/n1c(-c2ccccn2)n[nH]c1=S | 0.95 | x | x | 0.96 | 4 | 4 | x
COCCNC(=O)C(c1cccc(OC)c1)N(Cc1cccs1)C(=O)Cn1nnc2ccccc21 (stereo not drawn) | 0.92 | 9 | 0.9 | 1 | -2 | 8 | x
O=C1/C(=C\c2ccc(O)cc2)SC(=S)N1/N=C/c1ccc(O)cc1 | 0.84 | x | x | 0.51 | 49* | 16 | 57*
Cc1ccc(C(C)C)c(OCCNCc2ccccc2)c1 | 0.91 | x | x | 0.88 | 12 | 9 | x
O=C1CC(=O)N(Cc2ccco2)C(=S)N1 | 0.79 | -9 | 1.1 | 0.3 | 70* | 21 | 75*
O=C(N/N=C/c1cc(Cl)cc([N+](=O)[O-])c1O)c1ccccc1NS(=O)(=O)c1cccs1 | 1.2 | x | x | 0.59 | 41* | -22 | 44*
CC(=C\c1ccco1)/C=C1/SC(=S)N(CC(=O)O)C1=O | 0.91 | x | x | 0.49 | 51* | 9 | 50*
Cc1cc(-c2n[nH]c(=S)n2/N=C/C=C/c2ccco2)n[nH]1 | 1.1 | x | x | 0.51 | 49* | -9 | 54*
Cc1ccc(-n2c(-c3ccc(Cl)cc3)n[nH]c2=S)c(C)c1 | 0.89 | x | x | 0.96 | 4 | 11 | x
O=C(N/N=C/c1ccc([N+](=O)[O-])o1)c1ccc2c(c1)OCO2 | 1.1 | x | x | 0.55 | 45* | -8 | 55*
C=CCSC1=N/C(=C\C=C\c2ccco2)C(=O)S1 | 1 | 4 | 1 | 0.47 | 53* | -2 | 65*
CC1CCCC(NC(=S)Nc2ccc(SC(F)F)cc2)C1C (stereo not drawn) | 1.1 | 24 | 0.8 | 8.1* | i | -15 | -109
O=C(NC1CCN(C(=O)Nc2cccc(Cl)c2)CC1)c1ccccc1 | 0.96 | x | x | 1 | -1 | 4 | x
CCn1cc(CN2CCN(CCC(C)C)C(CCO)C2)c2ccccc21 (stereo not drawn) | 1.2 | x | x | 0.92 | 8 | -16 | x
COc1ccc(CNC(=O)c2ccc(N3CCC4(CC3)CC(c3ccc(Cl)cc3)=NO4)c(NC(=O)Cc3ccc(F)cc3)c2)cc1 | 1.1 | x | x | 1 | -2 | -12 | x
C#CCOCCOCCOCCNc1nc(N2CCOCC2)nc(N2CCN(C(=O)CCCCCCCCCCNC(=O)[C@@H](CCSC)n3cc(CCO)nn3)CC2)n1 | 0.97 | x | x | 1.3 | -27 | 3 | x
Cc1ccccc1NC(=S)NCCC(c1ccccc1)c1ccccc1 | 1 | -10 | 1.1 | 3.7* | -269 | -1 | -96
NS(=O)(=O)c1cccc(NC(=O)COC(=O)/C=C/c2nc3ccccc3s2)c1 | 1 | x | x | 0.98 | 2 | -1 | x
Clc1ccc(N2N=C(c3cccs3)CC2c2ccco2)cc1 (stereo not drawn) | 0.94 | -28 | 1.3 | 1.9 | -90 | 6 | x
SMILES | hIAP activ | bIAP inh | bIAP act | mIAP activ | mIAP inh | hIAP block | mIAP inh conf
CC(C)CCNC(=O)Nc1ccc2c(c1)N(C)C(=O)CS2 | 1.1 | 21 | 0.8 | 1.7 | -72 | -13 | x
Cc1ccc(NC(=S)NCc2ccc(F)cc2)cc1 | 1.1 | x | x | 1.4 | -45 | -6 | x
CS(=O)(=O)c1ccccc1-c1csc(N2CCC(C(N)=O)CC2)n1 | 0.92 | x | x | 0.77 | 23 | 8 | x
Cc1c(Br)c([N+](=O)[O-])nn1CC(=O)N1CCN(C23CC4CC(CC(C4)C2)C3)CC1 | 0.82 | x | x | 0.9 | 10 | 18 | x
COc1cccc(NC(=O)NC2CCCCCCC2)c1 | 1.1 | x | x | 2.1* | -105 | -14 | -167
O=C(N/N=C\c1ccc([N+](=O)[O-])o1)c1cncc(Br)c1 | 0.9 | x | x | 0.65 | 35 | 10 | x
CCOC(=O)N1N=C(c2ccc(OC)cc2)CC1(O)C(F)(F)F (stereo not drawn) | 1.2 | -8 | 1.1 | 0.91 | 9 | -19 | x
C#CCOCCOCCOCCNc1nc(N2CCN(C(=O)CCCCCCCCCCNC(=O)Cn3cc(C[C@@H](C)O)nn3)CC2)nc(N2CCN(C(=O)CCCCCCCCCCNC(=O)[C@@H]([C@H](C)CC)n3cc(CCCCCN)nn3)CC2)n1 | 1.1 | x | x | 6.1* | i | -8 | -459
O=C(Nc1ccc(F)cc1)Nc1cc(OCC(F)(F)F)cc(OCC(F)(F)F)c1 | 1.3 | 29 | 0.7 | 4.6* | -356 | -34 | -111
Cc1cc(C)cc(NC(=O)Nc2ccc(-n3ccc(C(F)(F)F)n3)cc2)c1 | 1.2 | x | x | 3.9* | -288 | -16 | -136
COc1ccc(CN(CC2CCC(C(=O)O)CC2)C(=S)Nc2ccccc2OC)cc1 (stereo not drawn) | 1 | -7 | 1.1 | 0.95 | 5 | -3 | x
COc1ccc(S(=O)(=O)N(C)C[C@H]2Oc3ccc(NC(=O)Nc4ccccc4)cc3C(=O)N([C@H](C)CO)C[C@@H]2C)cc1 | 0.98 | x | x | 3.1* | -208 | 2 | -115
O=C(COc1ccc([N+](=O)[O-])cc1)N(Cc1cccs1)C1CCS(=O)(=O)C1 (stereo not drawn) | 1.1 | x | x | 0.89 | 11 | -12 | x
CS(=O)(=O)N1CCC(C(=O)Nc2cccc(F)c2)CC1 | 1.1 | x | x | 1.1 | -5 | -14 | x
Cc1ccccc1S(=O)(=O)Oc1cccc2c(O)cccc12 | 1.5 | x | x | 1 | -2 | -45 | x
O=C(N/N=C/c1ccc([N+](=O)[O-])o1)c1ccc(NS(=O)(=O)c2cccs2)cc1 | 1.1 | x | x | 0.5 | 50* | -8 | 59*
CC1CC(=O)c2c(cc3c(-c4c(O)cc(O)c5c(O)c6c(cc45)OC(C)CC6=O)c(O)cc(O)c3c2O)O1 (stereo not drawn) | 0.89 | 29 | 0.7 | 0.58 | 42* | 12 | 68*
CSc1cccc(NC(=O)C2CCN(S(=O)(=O)c3ccc(F)cc3)CC2)c1 | 1.4 | -17 | 1.2 | 3* | -205 | -40 | -98
